Source: PubChem BioAssay
The source made the active and inactive calls.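 The calls were made as follows, unless noted: active = current rise at least 3 SD above the untreated control mean in each of two repeat wells; inactive = the rest.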

How the values were obtained:
[1] = target: Potassium voltage-gated channel subfamily KQT member 1 (Homo sapiens) (UniProt P51787); experiment: KCNQ1 channel current potentiators, confirmation, orthogonal assay for KCNQ1 potentiator project, IonWorks patch clamp, KCNQ1-CHO cells (AID 493184); settings: automated patch clamp current, at 10 µM
Chain of Potassium voltage-gated channel subfamily KQT member 1 (Homo sapiens) (P51787 whole entry, looked up): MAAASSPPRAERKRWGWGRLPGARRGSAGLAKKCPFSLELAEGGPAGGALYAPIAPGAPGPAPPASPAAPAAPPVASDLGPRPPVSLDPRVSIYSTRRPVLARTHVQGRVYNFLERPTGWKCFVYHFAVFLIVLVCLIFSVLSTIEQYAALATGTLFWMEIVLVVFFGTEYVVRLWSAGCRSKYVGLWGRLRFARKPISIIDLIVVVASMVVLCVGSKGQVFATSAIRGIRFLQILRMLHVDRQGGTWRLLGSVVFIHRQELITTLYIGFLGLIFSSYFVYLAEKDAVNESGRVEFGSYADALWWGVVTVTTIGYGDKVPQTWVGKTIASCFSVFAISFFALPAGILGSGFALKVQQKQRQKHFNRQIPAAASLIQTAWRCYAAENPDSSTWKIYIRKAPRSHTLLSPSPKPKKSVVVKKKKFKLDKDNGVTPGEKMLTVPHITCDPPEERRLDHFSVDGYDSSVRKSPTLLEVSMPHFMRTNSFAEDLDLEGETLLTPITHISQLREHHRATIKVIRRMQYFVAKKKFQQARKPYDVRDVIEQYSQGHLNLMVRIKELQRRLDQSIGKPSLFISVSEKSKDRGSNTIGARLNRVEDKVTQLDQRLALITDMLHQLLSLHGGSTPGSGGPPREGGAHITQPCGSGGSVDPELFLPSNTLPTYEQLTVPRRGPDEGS
Method in brief: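 Read-out: Percent current increase versus pre-compound level | Assay system: CHO cells carrying KCNQ1 | Measured by: Automated perforated-patch electrophysiology | Medium: External bath solution at pH 7.4 | Dosing: One dose, 10 µM final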

[2] = target: Potassium voltage-gated channel subfamily E member 1 (Homo sapiens) + Potassium voltage-gated channel subfamily KQT member 1 (Homo sapiens) (UniProt P15382+P51787); experiment: KCNQ1/KCNE1 complex potentiators, confirmation, selectivity assay for KCNQ1 potentiator project, thallium flux, CHO-K1 KCNQ1/E1 cells (AID 493186;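 active = mean duplicate activation above the buffer control mean plus 5 SD of those controls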); settings: FluxOR thallium flux, at 10 µM
Chain of Potassium voltage-gated channel subfamily E member 1 (Homo sapiens) + Potassium voltage-gated channel subfamily KQT member 1 (Homo sapiens) (P51787 whole entry, looked up): as the sequence (P51787 whole entry, looked up) above
Method in brief: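 Test system: CHO-K1 cells with KCNQ1/E1; dosing: one test concentration; signal: FluxOR Tl+ flux fluorescence, kinetic read; incubation: 90-min dye loading then 20-min compound exposure, both at room temperature; read-out basis: percent of R-L3 effect over buffer; replication: duplicate wells per compound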

| SMILES | outcome [1] | outcome [2] |
| --- | --- | --- |
| CCCCCCCCCC[n+]1cccc2c3ccccc3ccc21 | inactive |  |
| COc1ccc(NS(=O)(=O)c2ccc3ccccc3c2)c2ncccc12 | inactive |  |
| Cc1cc(C)c2c(=O)n(CC(=O)Nc3cccc(Cl)c3C)sc2n1 | inactive |  |
| CC(C)NS(=O)(=O)c1ccc(NC(=O)C(C)Oc2ccc(C(=O)c3ccccc3)cc2)cc1 (configuration not stated) | inactive | inactive |
| Cc1ccc(C(=O)O)cc1N=Cc1cc(Br)cc(Br)c1O | inactive |  |
| CCCc1nc2oc3c(NCCCN(C)C)ncnc3c2c2c1CCCC2 | inactive |  |
| CN(C)CCCN(C(=O)CCc1ccccc1)c1nc2ccc(F)cc2s1 | inactive |  |
| CCN(CC)c1ncnc2sc3c(c12)CCC3 | inactive | inactive |
| Cc1nn(-c2cc(C(F)(F)F)ccc2Cl)c2nc(C(Cl)(Cl)Cl)[nH]c(=O)c12 | inactive |  |
| COc1cc(C2(c3ccc(O)c(OC)c3)C(=O)Nc3c(C)cc(Br)cc32)ccc1O | inactive |  |
| O=C(O)CCCN1C(=O)/C(=C\c2ccc(-c3nc4ccccc4s3)o2)SC1=S | inactive | inactive |
| O=C(Nc1ccnn1C1CCN(Cc2cc3ccccc3[nH]2)CC1)C1CCOC1 (configuration not stated) | inactive |  |
| CN(C)S(=O)(=O)N1CCC(CCCC2CCN(S(=O)(=O)N(C)C)CC2)CC1 | inactive |  |
| O=C1C=CC(=O)N1CCNc1ncc(C(F)(F)F)cc1Cl | inactive | inactive |
| Cc1ccc2c(c1)C1CN(C)CCC1N2C(=S)NC(=O)c1ccc(Br)cc1 (configuration not stated) | inactive |  |
| COc1cc(NC(=O)CSc2ncnc3sc4c(c23)CCC(C)C4)c(C(=O)O)cc1OC (configuration not stated) | inactive |  |
| CCCCN(CC)CCCNC(=O)c1cc2cc3ccc(C)cc3nc2o1 | inactive |  |
| CN(CCCNC(=O)CCCOc1cc(=O)n(C)c2ccccc12)Cc1ccccc1 | inactive |  |
